Source: ChEMBL document CHEMBL1152591, “Design, synthesis and structure-activity relationship of 2-(3',4',5'-trimethoxybenzoyl)-benzo[b]furan derivatives as a novel class of inhibitors of tubulin polymerization” (Bioorg Med Chem, 2009)

Assays:
L1210 = assay: Cytotoxicity against mouse L1210 cells after 2 days; assay type: functional, cell-based; conditions: L1210, 48 h
Summary of the method: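 Cells were incubated with the compounds at 37 °C for two days, then counted on a Coulter counter. IC50 is the concentration that inhibits cell proliferation by 50%.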

K562 [1] = assay: Cell cycle arrest in human K562 cells assessed as accumulation at G2 phase at 26 nM after 24 hrs by flow cytometry; assay type: functional
Summary of the method: (§1)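 K562 leukaemia cells were cultured for 24 h with compound at one fixed concentration. DNA content per cell was measured by the standard propidium iodide procedure and flow cytometry. Proportions of cells in the sub-G0–G1 (apoptotic), G0–G1, S and G2–M peaks were compared with an untreated control.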

[2] = Cytotoxicity against human Molt4/C8 cells after 2 days; conditions: MOLT-4, 48 h
HeLa = assay: Cytotoxicity against human HeLa cells after 2 days; assay type: functional, cell-based; conditions: 48 h
K562 [3] = assay: Cell cycle arrest in human K562 cells assessed as accumulation at G1 phase at 26 nM after 24 hrs by flow cytometry; assay type: functional; summary of the method: as §1
FM3A = assay: Cytotoxicity against mouse FM3A0 cells after 2 days; assay type: functional, cell-based; conditions: 48 h
Bos taurus = species on record: Bos taurus; assay: Displacement of [3H]colchicine from bovine tubulin at 5 uM
Summary of the method: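 Reaction mixtures held 1 μM bovine brain tubulin, 5 μM [3H]colchicine and 5 μM test compound. Inhibition of radiolabelled colchicine binding to tubulin is expressed as percent inhibition.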

K562 [4] = assay: Cell cycle arrest in human K562 cells assessed as accumulation at sub-G0/G1 phase at 26 nM after 24 hrs by flow cytometry; assay type: functional; summary of the method: as §1
K562 [5] = assay: Cell cycle arrest in human K562 cells assessed as accumulation at S phase at 26 nM after 24 hrs by flow cytometry; assay type: functional; summary of the method: as §1
[6] = Inhibition of bovine tubulin polymerization; design: species or system Bos taurus
Summary of the method: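 Purified bovine brain tubulin (10 μM) in glutamate buffer was preincubated with varying compound concentrations at 30 °C, then cooled to 0 °C. GTP was added and the mixture warmed to 30 °C in a recording spectrophotometer. Assembly was followed by turbidity.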

Activity (Bos taurus): 97%
IC50 [6]: 550 nM
Structure (SMILES): COc1ccc2c(C)c(C(=O)c3cc(OC)c(OC)c(OC)c3)oc2c1
IC50 (L1210): 24 nM
Activity (K562 [1]): 81.19%
IC50 [2]: 19 nM
IC50 (HeLa): 3.2 nM
Activity (K562 [3]): 2.19%
IC50 (FM3A): 27 nM
Activity (K562 [4]): 4.9%
Activity (K562 [5]): 16.62%
